From PubChem
TRPC6 inh = mouse TRPC6 channel inhibition | HEK293-TRPC6, membrane potential dye, ACh-evoked depolarization; hits give low values | B-score at 10 µM | 310,000 compounds, 1.1% hits;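 active means B-score under library mean minus 3 SD, initial fluorescence not abnormally high, positive integrated signal ratio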;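 further: B-score derived from integrated fluorescence ratio over the kinetic read; more negative B-score means stronger inhibition of depolarization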
Target sequence (Q61143 whole entry, looked up): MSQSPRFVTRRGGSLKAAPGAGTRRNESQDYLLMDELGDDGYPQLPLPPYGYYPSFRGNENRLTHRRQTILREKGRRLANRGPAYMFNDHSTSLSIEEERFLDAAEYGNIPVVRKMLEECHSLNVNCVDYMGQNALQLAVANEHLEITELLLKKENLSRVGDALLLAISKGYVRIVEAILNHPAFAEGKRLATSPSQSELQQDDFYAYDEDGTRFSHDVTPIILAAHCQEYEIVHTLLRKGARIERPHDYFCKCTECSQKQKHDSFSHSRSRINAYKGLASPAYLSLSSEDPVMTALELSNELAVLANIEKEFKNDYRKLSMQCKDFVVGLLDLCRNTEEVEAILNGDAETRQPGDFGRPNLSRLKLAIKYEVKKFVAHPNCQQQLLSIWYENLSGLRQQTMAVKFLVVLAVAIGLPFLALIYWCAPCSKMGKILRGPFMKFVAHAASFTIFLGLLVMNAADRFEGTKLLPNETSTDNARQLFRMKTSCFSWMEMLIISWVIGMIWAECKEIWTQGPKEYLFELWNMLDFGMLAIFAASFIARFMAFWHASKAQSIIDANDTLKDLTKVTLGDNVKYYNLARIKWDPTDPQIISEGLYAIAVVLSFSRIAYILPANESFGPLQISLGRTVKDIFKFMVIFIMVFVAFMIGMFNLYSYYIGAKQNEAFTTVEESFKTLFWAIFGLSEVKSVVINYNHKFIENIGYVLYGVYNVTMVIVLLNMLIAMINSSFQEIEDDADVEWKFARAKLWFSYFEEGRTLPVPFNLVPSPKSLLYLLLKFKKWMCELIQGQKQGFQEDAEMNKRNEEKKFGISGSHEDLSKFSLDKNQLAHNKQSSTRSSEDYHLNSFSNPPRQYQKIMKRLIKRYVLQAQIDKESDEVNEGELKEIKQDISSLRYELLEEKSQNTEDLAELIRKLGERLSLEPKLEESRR
TRPC6 act = mouse TRPC6 channel activation; Q61143; HEK293-TRPC6 membrane potential dye fluorescence; hits give high values; B-score at 10 µM; 310,000 compounds, 0.13% hits; AID 2550;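 active means B-score of the integrated fluorescence ratio above library mean plus 3 SD, and starting fluorescence ratio within library mean plus 5 SD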;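 further: higher score means more depolarization so channel activation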
Platelet DG rel = platelet dense granule release activity; human platelet-rich plasma, SFLLRN dense granule ATP release, luminescence; inhibition, %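 (compounds screened at 7.5 µM in platelet-rich plasma)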; 300,000 compounds, 0.22% hits; AID 1663;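 active means mean replicate score, as percent of positive control, at or above 50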
TRPC4 PAM = TRPC4 (mouse) allosteric potentiation. HEK293 TRPC4beta/mu-opioid, DAMGO EC20, Fluo-4 Ca2+ flux; hits give high values. Q9QUQ5. B-score at 10 µM. AID 2227. 310,000 compounds, 0.42% hits;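 active means B-score of calcium response area above 5 SD of library B-scores, with initial fluorescence ratio within 5 SD of library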;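 further: B-score of integrated fluorescence ratio over time as area under calcium response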
TRPC4 agonist = TRPC4 (mouse) channel activation. Q9QUQ5. HEK293 TRPC4beta/mu-opioid, Fluo4 calcium fluorescence; hits give high values. B-score at 10 µM. 310,000 compounds, 0.49% hits. AID 2237;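 active means B-score above 5 SD of library B-scores, and initial fluorescence ratio not above library mean plus 5 SD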;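 further: positive B-score marks a calcium rise read as TRPC4 activation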
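Material: TRPC4beta and mu-opioid receptor HEK293 stable cells | Incubation: 45 min room-temperature Fluo4 loading, 110 s read | Detection: Kinetic Fluo4 calcium fluorescence | Measure: Integrated baseline-normalised fluorescence ratio, converted to per-well B score | Benchmarks: Low control buffer alone, high control maximal DAMGO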
TRPC4 block = inhibitors of mouse TRPC4 channel | Q9QUQ5 | HEK293 TRPC4beta/mu-opioid, DAMGO-evoked Fluo4 calcium flux; hits give low values | B-score at 10 µM | 300,000 compounds, 0.39% hits;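 active means B-score over 3 SD under the library average, no early fluorescence shift, positive overall ratio signal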
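Assay system: HEK293 cells with stable TRPC4beta plus mu-opioid receptor expression; Probe or stimulus: DAMGO in two steps, submaximal then maximal; Dosing: single-point compound dosing; Measured by: Fluo4 calcium-dye fluorescence, kinetic read; Read-out basis: B score from integrated Fluo4 fluorescence ratio.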
* = called active by the depositor; i = inactive; nt = not tested or not shown. An excerpt weighted towards active compounds, which were near 2.5% of everything screened.

SMILES	TRPC6 inh	TRPC6 act	Platelet DG rel	TRPC4 PAM	TRPC4 agonist	TRPC4 block
CC1CCCN(C(C(=O)NC2CCCCC2)c2cc3c(cc2[N+](=O)[O-])OCO3)C1 (configuration not stated)	i	i	-10	i	i	i
COc1cc(/C=N/O)c(Br)cc1OCC(=O)Nc1ccccc1C	i	i	-14	i	i	i
CN(C)c1ccc([N+](=O)[O-])cc1C(=O)NCC(c1ccco1)N(C)C (configuration not stated)	i	i	5	i	i	-5*
CCn1cc(CN2CCC(n3nccc3NC(=O)CCCc3ccccc3)CC2)cn1	i	i	-3	i	43*	-7*
CCOC(=O)N1CCN(C(=O)CSc2nc(=O)n3ccccc3n2)CC1	i	i	4	i	i	i
O=C(NNC(=S)NC(=O)c1ccccc1Cl)c1cccc([N+](=O)[O-])c1	i	i	-4	i	106*	i
COc1ccc(Cn2nnc3c(C)n[nH]c(=O)c32)cc1	i	i	9	i	i	i
CCCS(=O)(=O)c1c(S(=O)(=O)CCC)c2ccc(C(N)=O)cn2c1C(=O)OC	i	i	4	i	i	i
COCC(=O)NC1CC2CCCC(C1)N2Cc1ccccc1 (configuration not stated)	i	i	-3	i	i	i
CCC(C)OC(=O)C1=C(C)OC23OC(N)=C(C#N)C12C(=O)c1ccccc13 (configuration not stated)	i	i	50*	i	i	i
COc1ccc(NC(=O)CN(C)CCOc2ccc(Cl)cc2)cc1OC	i	i	0	15*	i	i
CCc1ccc(-c2cc(C)no2)cc1S(=O)(=O)NCCCN1CCN(c2ccccc2)CC1	i	i	3	i	i	i
CCN(CCn1cccn1)Cc1cn[nH]c1-c1cccc2ccccc12	i	i	59*	i	i	i
COc1ccc(/C=C/C(=O)O)cc1S(=O)(=O)Nc1ccc2c(c1)OCO2	i	i	-3	i	i	i
CCCc1cc(C(=O)Cc2ccc(F)cc2)c(O)cc1O	i	i	1	i	i	i
CCOC(=O)C1(CCCc2ccccc2)CCN(Cc2cnn(C)c2)CC1	i	i	6	i	120*	i
S=C(NCCc1ccccn1)Nc1ccc(Cl)cc1	i	i	7	i	i	i
O=C(NC(=S)N1CCN(C/C=C/c2ccccc2)CC1)c1ccco1	i	i	-2	i	i	nt
COc1ccc(C(=O)Nc2ccccc2C(=O)Nc2cccnc2)cc1	i	i	64*	i	i	i
CN1CCc2c(sc3nc(SCC(N)=O)n(-c4ccc(Cl)cc4)c(=O)c23)C1	i	i	-2	i	i	i
CC(C)CC(=O)Nc1c2c(nn1-c1cccc(Cl)c1)CS(=O)(=O)C2	i	i	0	i	i	i
COc1ccc(NC(=O)Cn2c(NCC(C)O)nc3ccccc32)cc1Cl (configuration not stated)	i	i	-4	i	i	i
COc1cc2c(cc1OC)-c1cc(Nc3ccc4c(c3)OCCO4)nc(=O)n1CC2	i	i	51*	i	i	i
Cc1ccccc1C1=NC(C(F)(F)F)(C(F)(F)F)c2c(n(C)c(=O)n(C)c2=O)N1	i	i	4	i	i	i
COc1ccc(/C=N/NC(=O)/C(=C/c2ccccc2)CCO)cc1	i	i	-1	i	i	i
SMILES	TRPC6 inh	TRPC6 act	Platelet DG rel	TRPC4 PAM	TRPC4 agonist	TRPC4 block
N#C/C(=C\c1cccnc1)c1nc2c(s1)CCCC2	i	i	11	i	i	i
CCC(C)[C@H](NC(=O)N1CCC(C)CC1)C(=O)OC (some centres not stated)	i	i	-3	i	i	i
COCCCn1c(=S)[nH]c2c(sc3ccccc32)c1=O	i	i	3	i	i	i
CCCCN(C)CCNC(=O)CCn1nc(-c2ccc(Cl)cc2)ccc1=O	i	i	2	11*	64*	i
CCOC(=O)c1cnc2ccccc2c1NCc1ccco1	i	i	-14	i	i	-6*
COc1ccccc1-c1ccc(/C=C2/C=C(C)OC2=O)o1	i	i	-4	i	i	i
O=C(c1ccc(F)cc1)N1CCN(c2ccc([N+](=O)[O-])cc2-n2cccc2)CC1	i	i	0	24*	i	i
CN(C)c1nc(N)c([N+](=O)[O-])c(N2CCCCCC2)n1	i	i	1	i	i	i
CN1C(=O)/C(=C/C=C2\SCCN2C)SC1=S	i	i	14	i	i	i
CC1CCc2c(C(=O)N3CCN(S(=O)(=O)c4cccs4)CC3)csc2C1 (configuration not stated)	i	i	-8	29*	i	i
Cc1cccn2c(=O)c3cc(S(=O)(=O)c4ccccc4)c(=N)n(Cc4ccco4)c3nc12	i	i	-22	10*	i	i
Cc1ccc(C(=O)NNC(=S)NC(=O)c2ccc(Cl)cc2Cl)cc1	i	i	9	i	i	i
COc1ccccc1Cn1c(CCCO)nc2ccccc21	i	i	2	i	i	i
CCN1C(=O)Nc2cccc3cccc1c23	i	i	59*	i	i	i
COc1ccc(S(=O)(=O)NC2CCCC2)c(Cl)c1Cl	i	i	-6	11*	i	i
Cc1[nH]c(=O)[nH]c(=O)c1/C=N/NC(=O)CCNC(=O)OC(C)(C)C	i	i	77*	i	i	i
COC(=O)c1ccccc1NC(=O)NCc1c(C)nn(C)c1C	i	i	nt	i	i	i
Cc1ccc(NC(=O)Nc2c(C)[nH]c(=O)[nH]c2=O)cc1Cl	i	i	5	i	i	i
NC(=O)c1nsc(C(=O)N(Cc2ccco2)C(C(=O)NCc2ccccc2)c2ccc(O)cc2)c1N (configuration not stated)	i	i	-26	i	i	-8*
O=C(O)CCCn1cc(NC(=O)c2c(F)cccc2F)cn1	i	i	0	i	i	i
CCCCc1ncc(CN2CCC(CC3CCCCO3)(C(=O)OCC)CC2)[nH]1 (configuration not stated)	i	i	-3	i	i	i
Cc1ccc(S(=O)(=O)NCCC(=O)OCC(=O)NC(=O)c2cccn2C)cc1	i	i	61*	i	i	i
